Measured values published in ChEMBL document CHEMBL1137766, “Synthesis and biological evaluation of 3,4,6-triaryl-2-pyranones as a potential new class of anti-breast cancer agents” (Bioorg Med Chem, 2009).
Calls of active or inactive are those of the source. The calls are words filed in the database; no cut-off is given here.

How the values were obtained:
MCF7 [1] = assay: Antiproliferative activity against human MCF7 cells expressing estrogen receptor after 48 hrs by MTT assay; type: functional, cell-based; settings: MCF7, 48 h
Summary of the method: (§1)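 MTT reduction: 1 × 10⁴ cells/well seeded in DMEM with 10% FBS, incubated 24 h at 37 °C in CO₂. Compounds diluted in culture medium and applied for 48 h. MTT (5 mg/mL stock) added for 4 h, formazan dissolved in DMSO, absorbance read at 540 nm. IC50 taken from growth inhibition. Vehicle control 0.001% DMSO.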

MDA-MB-231 [2] = assay: Antiproliferative activity against human estrogen receptor deficient MDA-MB-231 cells after 48 hrs by MTT assay; type: functional, cell-based; settings: MDA-MB-231, 48 h; summary of the method: as §1
Vero = assay: Cytotoxicity against african green monkey Vero cells after 48 hrs by MTT assay; type: cell-based; settings: chlorocebus sabaeus
[3] = Cytotoxicity against osteoblasts after 48 hrs by MTT assay; type: cell-based; settings: osteoblast
[4] = biological target: T1, Estrogen receptor (Homo sapiens) (UniProt P03372); assay: Transactivation of ERalpha expressed in african green monkey COS7 cells at 5 uM after 24 hrs by luciferase reporter gene assay; type: cell-based; settings: COS-7
T1 sequence (whole entry): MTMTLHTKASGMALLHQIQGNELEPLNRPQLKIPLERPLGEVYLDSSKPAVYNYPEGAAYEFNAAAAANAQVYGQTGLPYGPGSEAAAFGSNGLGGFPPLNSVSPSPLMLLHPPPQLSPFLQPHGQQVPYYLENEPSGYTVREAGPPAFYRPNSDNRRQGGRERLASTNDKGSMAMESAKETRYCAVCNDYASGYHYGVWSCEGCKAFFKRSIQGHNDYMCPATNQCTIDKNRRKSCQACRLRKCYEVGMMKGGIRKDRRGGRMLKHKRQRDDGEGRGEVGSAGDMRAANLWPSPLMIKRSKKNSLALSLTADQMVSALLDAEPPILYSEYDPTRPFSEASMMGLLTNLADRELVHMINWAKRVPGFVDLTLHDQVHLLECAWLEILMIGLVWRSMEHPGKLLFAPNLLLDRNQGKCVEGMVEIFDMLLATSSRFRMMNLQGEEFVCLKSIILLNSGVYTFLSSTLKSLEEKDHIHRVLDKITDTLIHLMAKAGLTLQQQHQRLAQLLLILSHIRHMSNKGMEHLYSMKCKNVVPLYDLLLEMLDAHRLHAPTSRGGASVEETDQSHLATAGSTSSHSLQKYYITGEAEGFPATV
Summary of the method: (§2)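 Cos-7 cells, 40,000 per well, seeded 24 h before co-transfection with 200 ng pGL3-Gal4Tk-Luc reporter plus ERα or ERβ expression plasmid and pRL-CMV. Compounds given, then cells harvested 24 h post-transfection for dual-luciferase assay. Firefly signal normalised to Renilla and GFP, expressed as fold over VP-16 control. Mean ± SD of three independent experiments.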

MCF7 [5] = assay: Induction of apoptosis in human MCF7 cells assessed as DNA fragmentation at 20 uM after 24 hrs by ELISA; type: functional, cell-based
Summary of the method: (§3)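 BrdU-labelled cells incubated with compound for 24 h. Cells lysed 30 min at rt and spun at 250g for 10 min. Supernatant captured on adsorbed anti-DNA antibody, fixed by microwave 5 min, then probed 90 min with peroxidase anti-BrdU; OD read at 370 nm. Kit positive and negative controls used. Duplicates from two independent experiments.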

MDA-MB-231 [6] = assay: Induction of apoptosis in human MDA-MB-231 cells assessed as morphological changes at 10 uM after 18 hrs using Hoechst 33342 staining by fluorescent microscopy; type: functional, cell-based
Summary of the method: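 10,000 cells seeded on 18-mm coverslips and grown 24 h. Medium replaced, then cells treated with 10 µM compound for 18 h. Stained with Hoechst 33342 0.5 µg/ml in 4% paraformaldehyde for 30 min at 37 °C. Random fields imaged by fluorescence microscopy; viable versus apoptotic cells judged qualitatively by fluorescence and nuclear fragmentation.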

MCF7 [7] = assay: Induction of apoptosis in human MCF7 cells assessed as DNA fragmentation at 10 uM after 24 hrs by ELISA; type: functional, cell-based; summary of the method: as §3
[8] = biological target: Estrogen receptor beta (Homo sapiens) (UniProt Q92731); assay: Transactivation of ERbeta expressed in african green monkey COS7 cells at 5 uM after 24 hrs by luciferase reporter gene assay; type: cell-based; settings: COS-7; summary of the method: as §2
Sequence of Estrogen receptor beta (Homo sapiens) (Q92731 whole entry): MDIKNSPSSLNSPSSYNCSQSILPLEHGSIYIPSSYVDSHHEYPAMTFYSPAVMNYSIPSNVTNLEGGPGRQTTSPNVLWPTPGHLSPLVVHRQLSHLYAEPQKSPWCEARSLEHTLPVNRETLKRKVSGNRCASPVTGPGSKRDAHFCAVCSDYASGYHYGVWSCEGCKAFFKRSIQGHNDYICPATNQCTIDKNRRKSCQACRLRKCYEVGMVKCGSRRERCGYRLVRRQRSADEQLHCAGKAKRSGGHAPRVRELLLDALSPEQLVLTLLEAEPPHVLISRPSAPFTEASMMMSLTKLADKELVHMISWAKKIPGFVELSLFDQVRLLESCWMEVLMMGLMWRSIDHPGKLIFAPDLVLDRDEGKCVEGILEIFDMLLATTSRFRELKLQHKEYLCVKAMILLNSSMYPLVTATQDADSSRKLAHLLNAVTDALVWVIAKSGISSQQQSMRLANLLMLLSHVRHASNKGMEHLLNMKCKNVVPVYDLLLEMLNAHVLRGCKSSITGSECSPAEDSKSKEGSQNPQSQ

MCF7 [9] = assay: Induction of apoptosis in human MCF7 cells assessed as caspase induction at 40 uM after 24 hrs by fluorescence assay; type: functional, cell-based
Summary of the method: (§4)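 Caspase kit covering caspases 2, 3, 6, 7, 8, 9 and 10. MCF-7 cells serum-deprived 4 h, then treated with compound for 24 h at various concentrations. DEVD-rhodamine-110 substrate added; released rhodamine-110 fluorescence read at 560 nm. Camptothecin-treated U937 cells served as positive control. Duplicates from two independent experiments.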

[10] = biological target: T2, Prostaglandin G/H synthase 2 (Homo sapiens, UniProt P35354)
T2 sequence (P35354 whole entry): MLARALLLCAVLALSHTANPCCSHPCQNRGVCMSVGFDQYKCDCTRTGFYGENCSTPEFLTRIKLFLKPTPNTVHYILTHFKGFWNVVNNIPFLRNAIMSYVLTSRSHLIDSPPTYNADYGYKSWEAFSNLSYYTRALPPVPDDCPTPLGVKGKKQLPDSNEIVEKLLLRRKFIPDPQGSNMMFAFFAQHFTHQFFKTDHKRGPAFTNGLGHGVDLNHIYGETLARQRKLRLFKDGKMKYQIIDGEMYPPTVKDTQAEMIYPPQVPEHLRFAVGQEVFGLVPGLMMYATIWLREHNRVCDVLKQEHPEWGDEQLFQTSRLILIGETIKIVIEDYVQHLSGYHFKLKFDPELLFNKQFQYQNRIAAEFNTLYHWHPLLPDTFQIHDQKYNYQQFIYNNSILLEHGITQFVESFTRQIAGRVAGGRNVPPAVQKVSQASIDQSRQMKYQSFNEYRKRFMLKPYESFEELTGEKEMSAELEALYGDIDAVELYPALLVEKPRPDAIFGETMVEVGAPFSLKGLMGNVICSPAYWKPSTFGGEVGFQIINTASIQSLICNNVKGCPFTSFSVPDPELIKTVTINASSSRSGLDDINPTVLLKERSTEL

MCF7 [11] = assay: Induction of apoptosis in human MCF7 cells assessed as caspase induction at 20 uM after 24 hrs by fluorescence assay; type: functional, cell-based; summary of the method: as §4
MDA-MB-231 [12] = assay: Induction of apoptosis in human MDA-MB-231 cells assessed as caspase induction at 40 uM after 24 hrs by fluorescence assay; type: functional, cell-based
MDA-MB-231 [13] = assay: Induction of apoptosis in human MDA-MB-231 cells assessed as caspase induction at 20 uM after 24 hrs by fluorescence assay; type: functional, cell-based
MDA-MB-231 [14] = assay: Induction of apoptosis in human MDA-MB-231 cells assessed as DNA fragmentation at 10 uM after 24 hrs by ELISA; type: functional, cell-based; summary of the method: as §3
MDA-MB-231 [15] = assay: Induction of apoptosis in human MDA-MB-231 cells assessed as DNA fragmentation at 20 uM after 24 hrs by ELISA; type: functional, cell-based; summary of the method: as §3

SMILES	IC50 (MCF7 [1])	IC50 (MDA-MB-231 [2])	Activity (Vero)	Activity [3]	also measured
O=c1oc(-c2ccc(OCCN3CCCC3)cc2)cc(-c2ccccc2)c1-c1ccccc1	25 µM	34 µM	Toxic	Toxic	
O=c1oc(-c2ccccc2)cc(-c2ccccc2)c1-c1ccc(O)cc1	25 µM	38 µM	Non-toxic	Non-toxic	Activity [4]: inactive; Activity (MCF7 [5]): inactive; Activity (MDA-MB-231 [6]): Active; Activity (MCF7 [7]): inactive; Activity [8]: inactive; Activity (MCF7 [9]): Active
COc1ccc(-c2cc(-c3ccccc3)oc(=O)c2-c2ccc(O)cc2)cc1	> 50 µM	> 100 µM			
CC/C(=C(\c1ccccc1)c1ccc(OCCN(C)C)cc1)c1ccccc1 [TAMOXIFEN]	10 µM	20 µM			
COc1ccc(-c2cc(-c3ccccc3)c(-c3ccc(S(C)(=O)=O)cc3)c(=O)o2)cc1					IC50 [10]: 20 nM
O=c1oc(-c2ccccc2)cc(-c2ccc(O)cc2)c1-c1ccccc1	38 µM	> 100 µM			
O=c1oc(-c2ccc(OCCN3CCCCC3)cc2)cc(-c2ccccc2)c1-c1ccccc1	24 µM	> 100 µM			
O=c1oc(-c2ccccc2)cc(-c2ccc(O)cc2)c1-c1ccc(O)cc1	24 µM	27 µM	Non-toxic	Non-toxic	Activity [4]: inactive; Activity (MCF7 [11]): Active; Activity (MDA-MB-231 [12]): inactive; Activity (MCF7 [5]): Active; Activity (MDA-MB-231 [6]): Active; Activity (MCF7 [7]): Active; Activity [8]: inactive; Activity (MDA-MB-231 [15]): Active; Activity (MDA-MB-231 [13]): inactive
O=c1oc(-c2ccccc2)cc(-c2ccccc2)c1-c1ccc(OCCN2CCCCC2)cc1	> 50 µM	> 100 µM			
O=c1oc(-c2ccc(O)cc2)cc(-c2ccccc2)c1-c1ccc(O)cc1	26 µM	> 100 µM			
O=c1oc(-c2ccccc2)cc(-c2ccc(OCCN3CCCCC3)cc2)c1-c1ccccc1	26 µM	11 µM	Toxic	Toxic	

Further lines, with some results ahead:

IC50 (MCF7 [1])	IC50 (MDA-MB-231 [2])	SMILES	Activity (Vero)	Activity [3]	also measured
14 µM	9 µM	O=c1oc(-c2ccccc2)cc(-c2ccc(OCCN3CCCC3)cc2)c1-c1ccccc1	Toxic	Toxic	
23 µM	> 100 µM	O=c1oc(-c2ccccc2)cc(-c2ccccc2)c1-c1ccc(OCCN2CCCC2)cc1			
14 µM	17 µM	COc1ccc(-c2cc(-c3ccccc3)c(-c3ccc(O)cc3)c(=O)o2)cc1	Non-toxic	Non-toxic	Activity [4]: inactive; Activity (MCF7 [11]): Active; Activity (MDA-MB-231 [12]): inactive; Activity (MCF7 [5]): inactive; Activity (MDA-MB-231 [6]): Active; Activity (MCF7 [7]): inactive; Activity [8]: inactive; Activity (MDA-MB-231 [13]): inactive
16 µM	12 µM	COc1ccc(-c2cc(-c3ccccc3)oc(=O)c2-c2ccc(OCCN3CCCCC3)cc2)cc1	Toxic	Toxic	
21 µM	13 µM	O=c1oc(-c2ccc(O)cc2)cc(-c2ccccc2)c1-c1ccccc1	Toxic	Toxic	
14 µM	26 µM	O=c1oc(-c2ccc(O)cc2)cc(-c2ccc(O)cc2)c1-c1ccccc1	Non-toxic	Non-toxic	Activity [4]: inactive; Activity (MCF7 [11]): Active; Activity (MDA-MB-231 [12]): inactive; Activity (MDA-MB-231 [14]): Active; Activity (MCF7 [5]): Active; Activity (MDA-MB-231 [6]): Active; Activity [8]: inactive; Activity (MDA-MB-231 [15]): Active; Activity (MDA-MB-231 [13]): inactive
